Published values of several laboratories.
Protocols differ between the studies behind these lines. ≈ marks a conversion by molar mass, not a printed value.

Nc1nc(Cl)c2ncn([C@@H]3O[C@H](CO)[C@@H](F)[C@@H]3F)c2n1 — EC50 (Hepatitis C virus; viral replication, inhibitor; Huh-7; replicon): > 10000 nM
CC(C)CCN1C[C@H]2CC[C@@H]3[C@]4(C)COC(C)(C)O[C@@H]4CC[C@@]3(C)[C@@H]2C[C@@H]1C1=CCOC1=O — inhibition (unidentified human coronavirus; cytopathic effect; MRC5; 25 µM, 72 h): 22%
N#CC(=Cc1ccc([N+](=O)[O-])cc1)C1=NC(=O)C(=Cc2cn(-c3ccccc3)nc2-c2ccccc2)S1 — inhibition zone (Acinetobacter baumannii; microbial growth, well diffusion; 100000 µg/mL): 19 mm
CCOC(=O)c1cc(C#N)c(=O)n(NS(=O)(=O)c2ccccc2)c1N — IC50 (Enterovirus B; plaque formation; BGM, B4): 88 µg/mL (≈ 243 µM)
CCCCCCC/C=C/C(=O)N1C(=O)/C(=C(\O)c2ccc(O)cc2)C(=O)C1CC(C)C (stereo not shown) — MIC (Proteus mirabilis; microbial growth; ATCC25933): > 200 µg/mL
O=C(Nc1ccccc1-c1ccc(F)c(F)c1)c1nccnc1C(F)(F)F — EC50 (Venturia nashicola; microbial growth): 0.8 µg/mL
COC(=O)N[C@H](C(=O)N1CCC[C@H]1C(=O)Nc1cccc(C#CC#Cc2cccc(NC(=O)[C@@H]3CCCN3C(=O)[C@@H](NC(=O)OC)C(C)C)c2)c1)C(C)C — EC50 (Hepatitis C virus; viral replication, inhibitor, luciferase; GETYPE4A; replicon): 6.11 nM
C=C1CC[C@@H]2[C@](C)(CO)[C@H](O)CC[C@@]2(C)[C@@H]1C/C=C1/C(=O)OC[C@H]1O — inhibition (unidentified human coronavirus; cytopathic effect; MRC5; 25 µM, 72 h): 58.4%
Nc1nc(N)c2ncn([C@H]3O[C@H](CO)[C@@H](F)[C@@H]3F)c2n1 — EC50 (Hepatitis C virus; viral replication, inhibitor; Huh-7; replicon): > 10000 nM
CCCCN1C[C@H]2CC[C@@H]3[C@](C)(COC(C)=O)[C@H](OC(C)=O)CC[C@@]3(C)[C@@H]2C[C@@H]1C1=CCOC1=O — inhibition (unidentified human coronavirus; cytopathic effect; MRC5; 25 µM, 72 h): 54.7%
COC(=O)N[C@H](CC(C)C)C(=O)N1CCC[C@H]1C(=O)Nc1cccc(C#CC#Cc2cccc(NC(=O)[C@@H]3CCCN3C(=O)[C@@H](CC(C)C)NC(=O)OC)c2)c1 — EC50 (Hepatitis C virus; viral replication, inhibitor, luciferase; GETYPE4A; replicon): 18.6 nM
CC(=O)OC[C@@]1(C)[C@H]2CC[C@@H]3CN(Cc4ccccc4)[C@@H](C4=CCOC4=O)C[C@H]3[C@]2(C)CC[C@H]1OC(C)=O — inhibition (unidentified human coronavirus; cytopathic effect; MRC5; 25 µM, 72 h): 82.4%
CCOC(=O)N[C@@H](CC(C)C)C(=O)N1CCC[C@H]1C(=O)Nc1cccc(C#CC#Cc2cccc(NC(=O)[C@@H]3CCCN3C(=O)[C@H](CC(C)C)NC(=O)OCC)c2)c1 — EC50 (Hepatitis C virus; viral replication, inhibitor, luciferase; GETYPE4A; replicon): 40.9 nM
CC1(C)OC[C@@]2(C)[C@H]3CC[C@@H]4CN(Cc5ccco5)[C@@H](C5=CCOC5=O)C[C@H]4[C@]3(C)CC[C@H]2O1 — inhibition (unidentified human coronavirus; cytopathic effect; MRC5; 25 µM, 72 h): 17.5%
CCOC(=O)N[C@@H](CC(C)C)C(=O)N1CCC[C@H]1C(=O)Nc1ccc(C#CC#Cc2ccc(NC(=O)[C@@H]3CCCN3C(=O)[C@H](CC(C)C)NC(=O)OCC)cc2)cc1 — EC50 (Hepatitis C virus; viral replication, inhibitor, luciferase; Huh-5-2, GETYPE1B; 72 h, replicon): 3210 nM
COC(=O)N[C@H](C(=O)N1CCC[C@H]1c1ncc(-c2ccc(-c3ccc(-c4cnc([C@@H]5CCCN5C(=O)[C@@H](NC(=O)OC)C(C)C)[nH]4)cc3)cc2)[nH]1)C(C)C — EC50 (Hepatitis C virus; viral replication, inhibitor; GETYPE1A; replicon): 0.05 nM
